The source made the active and inactive calls. The calls are words filed in the database; no cut-off is given here.
Experiments:
[1] = Displacement of [3H]epibatidine from alpha3beta4* nAChR in calf adrenal P1 membrane after 90 mins by liquid scintillation counting; type: cell membranes, Bos taurus
Outline: (§1)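 Rat forebrain P2, calf adrenal P1 or Torpedo californica electroplax P1 membranes (60 µg protein) with 0.5 nM (±)-[3H]epibatidine in HEPES-salt solution (15 mM HEPES, 120 mM NaCl, 5.4 mM KCl, 0.8 mM MgCl2, 1.8 mM CaCl2) at 22 °C. Run in duplicate. Nonspecific binding defined with 300 µM (−)-nicotine. Filtered on PEI-soaked GF/B filters. Ki derived from IC50 by Cheng-Prusoff, Kd 10 pM.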

[2] = Displacement of [3H]epibatidine from alpha4beta2* nAChR in Sprague-Dawley rat brain P2 membrane after 90 mins by liquid scintillation counting; type: tissue-based; outline: as §1
[3] = Displacement of [3H]MLA from alpha7* nAChR in Sprague-Dawley rat brain P2 membrane after 180 mins by liquid scintillation counting
[4] = Displacement of [3H]epibatidine from (alpha1)2beta1gammadelta nAChR in electric ray electroplax P1 membrane after 90 mins by liquid scintillation counting; design: species or system Tetronarce californica; outline: as §1
Rattus norvegicus = species: Rattus norvegicus; assay: Displacement of [3H]epibatidine from alpha4beta2* nAChR in Sprague-Dawley rat brain P2 membrane up to 50 uM after 90 mins by liquid scintillation counting; type: tissue-based
[5] = Displacement of [3H]MLA from alpha7* nAChR in rat brain membrane; type: cell membranes
Outline: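 Rat brain crude P2 membranes in HEPES-salt solution (15 mM HEPES, 120 mM NaCl, 5.4 mM KCl, 0.8 mM MgCl2, 1.8 mM CaCl2), 22 °C, duplicates. [3H]MLA 2 nM final, 180 min; nonspecific binding with 1 µM MLA. GF/B filtration (1% PEI presoaked), scintillation counting. Nonlinear regression IC50; Ki by Cheng-Prusoff with Kd = 1 nM.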

SMILES	Ki [1]	Ki [2]	Ki [3]	Ki [4]	Activity (Rattus norvegicus)	Ki [5]
CCCCCCCCCCn1cc(CC[N+](C)(C)C)c2ccccc21	> 10 µM	> 10 µM				
C=CCn1cc(CCNC)c2ccccc21	> 10 µM	> 10 µM				
C=CCn1cc(CCN(C)C)c2ccccc21	2.85 µM	> 10 µM	> 10 µM			
CCCCCCCCn1cc(CC[N+](C)(C)C)c2ccccc21	> 10 µM	0.527 µM				
C=CCn1cc(CC[N+](C)(C)C)c2ccccc21	0.365 µM	0.517 µM	6.8 µM	> 10 µM		
CCCCCCCCCCCCn1cc(CCC[N+](C)(C)C)c2ccccc21	> 10 µM	> 10 µM	> 10 µM			
CC(C)=CCn1cc(CCN(C)C)c2ccccc21	1.82 µM	> 10 µM	> 10 µM			
Cn1cc(CC[N+](C)(C)C)c2ccccc21	2.01 µM	> 10 µM	> 10 µM	> 10 µM		
CC(C)=CCn1cc(CC[N+]2(C)CCCC2)c2ccccc21		> 10 µM				
CCCCCCCCCCCCn1cc(CC[N+](C)(C)C)c2ccccc21	> 10 µM	> 10 µM				
CCCCCCCCn1cc(CCC[N+](C)(C)C)c2ccccc21	> 10 µM	0.243 µM	> 1 µM			
CNCCc1cn(CC=C(C)C)c2ccccc12	> 10 µM	> 10 µM	> 10 µM			
CCCCCCCCn1cc(CN(C)C)c2ccccc21	> 10 µM	> 10 µM	> 10 µM			
CC(C)=CCn1cc(CC[N+](C)(C)C)c2ccc(Br)cc21	5.33 µM	0.412 µM	1.53 µM	> 10 µM		
CCCCCCCCn1cc(C[N+](C)(C)C)c2ccccc21	3.4 µM	0.706 µM	> 5 µM			
CN(C)CCc1cn(C)c2ccccc12	3.68 µM	> 10 µM				
CCCCCCCCn1cc(CCCN(C)C)c2ccccc21	> 10 µM	> 10 µM				
CN1CCC[C@H]1c1cccnc1 [NICOTINE]	0.0753 µM	0.00085 µM	0.129 µM			
CCCCCCCCCCn1cc(C[N+](C)(C)C)c2ccccc21	> 10 µM	> 10 µM	> 10 µM			

SMILES	Ki [1]	Ki [2]	Ki [3]	Ki [4]	Activity (Rattus norvegicus)	Ki [5]
CCCCCCCCCCn1cc(CCN(C)C)c2ccccc21	> 10 µM	> 10 µM				
CCCCCCCCn1c(C[N+](C)(C)C)cc2ccccc21	> 10 µM	> 10 µM	> 10 µM			
CCCCCCCCCCCCn1cc(C[N+](C)(C)C)c2ccccc21	> 10 µM	> 10 µM	> 10 µM			
CNCCc1cn(C)c2ccccc12	> 10 µM	> 10 µM				
CC(C)=CCn1cc(CN(C)C)c2ccc(Br)cc21	> 10 µM	1.38 µM				
CCCCCCCCCCn1cc(CCCN(C)C)c2ccccc21	> 10 µM	> 10 µM	> 10 µM			
CC(C)=CCn1cc(C[N+](C)(C)C)c2ccccc21	> 10 µM	0.435 µM	> 10 µM			
CCCCCCCCn1cc(CCN(C)C)c2ccccc21	> 10 µM	> 10 µM	> 10 µM	> 10 µM		
CC(C)=CCn1cc(C[N+](C)(C)C)c2ccc(Br)cc21	> 1 µM	0.203 µM	> 1 µM			
CCCCCCCCCCCCn1cc(CN(C)C)c2ccccc21	> 10 µM	> 10 µM	> 10 µM			
CC(C)=CCn1cc(CC[N+](C)(C)C)c2ccccc21	0.0939 µM	0.136 µM	0.862 µM	2.36 µM		
CCCCCCCCCCCCn1cc(CCCN(C)C)c2ccccc21	> 10 µM	> 10 µM	> 10 µM			
CCCCCCCCCCCCn1cc(CCN(C)C)c2ccccc21	> 10 µM	> 10 µM				
CNCCc1cn(CC=C(C)C)c2cc(Br)ccc12 [DEFORMYLFLUSTRABROMINE B]	> 10 µM	> 10 µM			inactive	17 µM
CCCCCCCCn1c(CN(C)C)cc2ccccc21	> 10 µM	> 10 µM	> 10 µM			
CC(C)=CCn1cc(CN(C)C)c2ccccc21	> 10 µM	> 10 µM				
CCCCCCCCCCn1cc(CCC[N+](C)(C)C)c2ccccc21	> 10 µM	> 10 µM	> 10 µM			
CCCCCCCCCCn1cc(CN(C)C)c2ccccc21	> 10 µM	> 10 µM	> 10 µM			
